# Sampled rows, rich in hits. Any-hit rate of the full collection: about 1.9%.
# HGIII-sPLA2 inh = Blocks human group III sPLA2 activity; Q9NZ20; QFRET BODIPY PC-A2 liposome hydrolysis, fluorescence; inhibition, % at 12.2 µM; 370,000 tested, 0.56% active; AID 743126;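 active = inhibition above mean plus 3 SD of compounds lying within the high and low control bounds, cut at about 19% in these data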
# Target sequence (Q9NZ20 whole entry, looked up): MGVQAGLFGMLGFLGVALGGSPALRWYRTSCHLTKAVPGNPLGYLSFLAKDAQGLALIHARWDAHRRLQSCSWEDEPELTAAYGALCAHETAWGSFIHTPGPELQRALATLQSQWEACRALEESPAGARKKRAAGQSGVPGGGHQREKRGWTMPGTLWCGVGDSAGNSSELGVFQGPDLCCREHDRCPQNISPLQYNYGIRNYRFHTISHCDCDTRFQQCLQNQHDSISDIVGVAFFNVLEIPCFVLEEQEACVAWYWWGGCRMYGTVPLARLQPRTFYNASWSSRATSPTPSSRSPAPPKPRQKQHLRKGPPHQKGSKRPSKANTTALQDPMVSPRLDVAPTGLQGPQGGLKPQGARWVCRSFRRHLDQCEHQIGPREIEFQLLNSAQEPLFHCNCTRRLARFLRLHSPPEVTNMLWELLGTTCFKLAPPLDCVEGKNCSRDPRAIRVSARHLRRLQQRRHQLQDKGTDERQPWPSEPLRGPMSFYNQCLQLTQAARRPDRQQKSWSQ
# PLC-beta3 inh = PLC-beta3 (human) inhibition, primary screen | Q01970 | Purified PLC-beta3, fluorogenic substrate, fluorescence | inhibition, % at 12.2 µM | 370,000 tested, 0.18% active; in the data active = inhibition above about 11%
# PLCg1 inh = PLC-gamma1 (human) inhibition, primary screen. inhibition, % at 12.2 µM. AID 720700. P19174. 370,000 tested, 0.84% active. purified PLC-gamma1, fluorogenic substrate, fluorescence; in the data active = inhibition above about 9.5%
# ASAP1 inh = ASAP1 ArfGAP inhibition | Q9ULH1 | ASAP1-stimulated ARF1 GTP hydrolysis, GDP FP detection | inhibition, % at 16.5 µM | 360,000 tested, 0.19% active | AID 624377; in the data active = inhibition above about 25%
# ARFGAP1 inhibitor = inhibits rat ARF GTPase activating protein 1 | Arfgap1-stimulated ARF1 GTP hydrolysis, GDP FP detection | 360,000 tested, 0.26% active | Q62848 | AID 651572 | inhibition, % at 16.5 µM;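 active = inhibition above a per-plate limit, mean inhibition of low control wells plus 3 SD, cut at about 25% in these data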
# Target sequence (Q62848 1-136 limits assumed): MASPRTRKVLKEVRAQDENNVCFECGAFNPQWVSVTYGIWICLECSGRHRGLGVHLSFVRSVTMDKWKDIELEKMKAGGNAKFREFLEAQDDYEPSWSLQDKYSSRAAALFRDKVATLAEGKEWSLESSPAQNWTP
#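 Assay system: Rat Arfgap1 GAP domain (His6, aa 1-136), purified enzyme | Buffer or medium: HEPES 25 mM pH 7.5, NaCl 150 mM, MgCl2, DTT | Schedule: GTP hydrolysis reaction 2 h at 25 °C | Signal: FP of antibody-bound GDP Alexa 633 tracer, ex 620/em 688 nm | Measure: Percent inhibition of Arfgap1-stimulated GTP hydrolysis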
# hGIII sPLA2 conf = human GIII-sPLA2 inhibition, confirmation; shares compounds with HGIII-sPLA2 inh; recombinant hGIII-sPLA2, BODIPY PC-A2 QFRET fluorescence; inhibition, % at 12.2 µM; 2,000 tested, 34% active;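 active = mean inhibition across triplicates above the hit cutoff set in the earlier primary screen, cut at about 19% in these data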
# 535nm interf = optically interferes with 535nm fluorescence in sPLA2 counter-screen. shares compounds with HGIII-sPLA2 inh. BODIPY FL product fluorescence interference, QFRET. inhibition, % at 12.2 µM. 2,000 tested, 8.5% active. AID 743282;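 active = average inhibition above the solvent-only control mean plus 3 SD, cut at about 6% in these data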
# 535nm interf DR = counter-screen for HGIII-sPLA2 inhibitors: 535nm fluorescence interference, dose response; shares compounds with HGIII-sPLA2 inh; BODIPY FL product fluorescence interference, cell-free; IC50, µM; 240 tested, under 10 active; AID 743455;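 active = IC50 at or below 10 µM; inactive = IC50 above 10 µM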
# A number is an active result; 0 = inactive; - = no result shown.
SMILES,HGIII-sPLA2 inh,PLC-beta3 inh,PLCg1 inh,ASAP1 inh,ARFGAP1 inhibitor,hGIII sPLA2 conf,535nm interf,others
C[C@@H]1CN(S(=O)(=O)C(C)(C)C)[C@H](CCO)/C1=C\CCO,0,0,0,0,0,-,-,
O=C(Nc1nnc([C@@H]2C[C@H](O)[C@@H](CO)O2)s1)c1ccccc1Cl,20,0,0,0,0,0,0,
CCC(C(=O)OCCOCCN(CC)CC)c1ccccc1 (stereo not given),20,0,0,0,0,0,0,
CN(C)CCOc1cc(Cl)cc(Cl)c1,0,0,0,0,0,-,-,
Cc1cc(NS(=O)(=O)c2ccc(NC(=O)/C=C/c3ccc(Br)cc3)cc2)no1,0,0,0,0,0,-,-,
CC1(C)C=Cc2ccc(O)c(C(=O)/C=C/c3ccccc3)c2O1,0,0,0,-,-,-,-,
CCOC(=O)c1c(NC(=O)C2CC2)sc2c1CC(C)(C)OC2,0,0,0,0,0,-,-,
COc1ccc(-c2c(Cc3ccccc3)nc(NC(=O)c3ccccc3)n2C)cc1,19.4,0,0,-,-,0,0,
COc1ccc2ccccc2c1C=Nn1c(-c2n[nH]c3c2CCC3)n[nH]c1=S,0,0,0,-,-,-,-,
O=C(NC(=S)NNC(=O)c1ccccc1O)c1cccnc1,33,0,0,0,0,0,0,
S=C(Nc1ccccc1Cl)OCCN1CCCC12CCC(c1ccccc1)CC2 (stereo not given),0,0,0,-,-,-,-,
COC(=O)[C@]12C[C@H](CC(=O)N3CCCCC3)C(=O)N(CCc3ccc(OC)c(OC)c3)C1=C[C@H](COCc1ccccc1)O[C@@H]2C,0,0,0,-,-,-,-,
CCCCCCCCNC(=S)NCCN1CCCCC1,23,0,0,0,0,21,0,
Cc1c(NC(=O)COc2cccc3c2OC(C)(C)C3)c(=O)n(-c2ccccc2)n1C,0,0,0,0,0,-,-,
O=C1CCC2(CCC(c3ccccc3)CC2)N1CCCO (stereo not given),0,0,0,-,-,-,-,
COC(=O)[C@]12C[C@H](CC(=O)NCc3ccc(C)o3)C(=O)N(Cc3ccco3)C1=C[C@H](C(C)(C)C)O[C@@H]2C,0,0,0,-,-,-,-,
Cc1nn(C)c(Oc2ccccc2)c1CCNC(=O)CC(C)C,0,0,0,0,0,-,-,
COc1ccc(-n2cc(-c3ccccc3)[nH]c2=S)cc1,19.3,0,0,0,0,40.6,0,535nm interf DR=0
Cc1ccc(NC(=S)N2CCN(Cc3ccccc3)CC2)c(C)c1,21.2,0,0,0,0,0,0,
c1ccc(CC2CCN(C(c3cccs3)c3nnnn3C3CCCC3)CC2)cc1 (stereo not given),0,0,0,0,0,-,-,
CC1(C(=O)NC(=S)NNC(=O)c2ccncc2)CCCCC1,26.4,0,0,0,0,20.1,0,
Nc1[nH]c(C(=O)c2ccc(Cl)cc2)c(-c2ccc(Br)cc2)c1C(=O)c1c[nH]c2ccc(F)cc12,0,0,0,0,0,-,-,
O=C(N[C@H](C(=O)N1CCC[C@H]1C(=O)NCCc1ccccc1Cl)c1ccccc1)c1ccco1,0,0,0,0,0,-,-,
CCC(=O)NC(=S)Nc1ccc(-c2nc3ccccc3s2)cc1,0,0,0,0,0,-,-,
Cc1cc(C(=O)NNC(=S)NC2CCCCC2)cs1,25,0,0,0,0,37,0,535nm interf DR=0
SMILES,HGIII-sPLA2 inh,PLC-beta3 inh,PLCg1 inh,ASAP1 inh,ARFGAP1 inhibitor,hGIII sPLA2 conf,535nm interf,others
CCCc1cc(C(=O)NNC(=S)NCC2CCCO2)cs1 (stereo not given),22.6,0,0,0,0,0,0,
Cc1ccc(-c2nc3ncccn3c2NC(=O)Nc2ccc(F)cc2)cc1,0,0,0,-,-,-,-,
C/C(=N\NC(=O)CSCc1ccc([N+](=O)[O-])cc1)c1ccccc1O,20.9,0,0,0,0,0,0,
Cc1ccc(C(=O)Nc2sc(C)c(C)c2C(=O)c2ccccc2)cc1,23.3,0,0,0,0,0,0,
CC(=O)OCCN1c2ccccc2Sc2cnccc21,0,0,0,0,0,-,-,
Cc1cccc(-n2cc(-c3ccccc3)[nH]c2=S)c1,20.3,0,0,0,0,31.2,0,
Nc1ccc(N2CCN(c3cccc(Cl)c3)CC2)cc1,22.8,0,0,0,0,0,0,
CCOC(=O)c1cc(CC)sc1/N=C/C1=C(O)CC(C)(C)CC1=O,23,0,0,0,0,0,0,
COc1cc(CNC23CC4CC(CC(C4)C2)C3)ccc1OCc1ccccc1,22,0,0,0,0,0,0,
Cc1cccc(C(=O)N[C@H]2CC[C@@]34CCCN3C(=O)CCC[C@H]4[C@H]2C)c1,0,0,0,-,-,-,-,
CCn1c(-c2ccccc2SC)n[nH]c1=S,0,0,0,0,0,-,-,
CCCSc1nc2c([nH]1)c(=O)n(C)c(=S)n2C,19.7,0,0,0,0,0,0,
CC(C)=CCC/C(C)=C/CN(CC(C)O)CC(C)O (stereo not given),0,0,0,0,0,-,-,
CCn1c(-c2csc3c2CCCC3)n[nH]c1=S,28.6,0,0,0,0,30.1,0,535nm interf DR=0
COc1ccc(C(=O)N/N=C/c2cc3ccccc3[nH]c2=S)cc1,43.7,0,0,0,0,35.5,10.0,
CC(C)(C)N(Cc1cn(Cc2ccccc2)nn1)S(=O)(=O)c1ccc(F)cc1Br,0,0,0,-,-,-,-,
COC(=O)[C@]12C[C@H](CC(=O)NCc3ccc(C)o3)C(=O)N(Cc3cccc4ccccc34)C1=C[C@H](C(C)(C)C)O[C@@H]2C,0,0,0,-,-,-,-,
O=C(NCc1cccs1)c1cnn2cccnc12,24,0,0,0,0,0,0,
Clc1ccc(OCCCN2CCCCC2)c(Br)c1,21.9,0,0,0,0,0,0,
O=C(NC1C2CCCC1CN(C1CC1)C2)c1ccc(Cl)cc1 (stereo not given),19.5,0,0,0,0,0,0,
O=C(NNC(=S)NC1CCCCC1)c1ccccc1O,44,0,0,0,0,44,0,535nm interf DR=0
Nc1ccc2ccc(O)cc2c1,0,0,0,0,0,-,-,
COc1ccc2cc(C(=O)N/N=C/c3sc4ccccc4c3O)ccc2c1,21,0,0,0,0,0,0,
COc1cccc(C(=O)Oc2cc3c4c(c2)C(C)=CC(C)(C)N4C(=O)C3=O)c1,32,0,0,0,0,53,0,535nm interf DR=0
O=C(Nc1ccccc1Cl)OC1CC2CC1[C@H]1CCCCN1[C@H]2Cc1ccccc1 (stereo not given in full),0,0,0,-,-,-,-,
COC(=O)C1=C(C)N(Cc2cccc(C(F)(F)F)c2)C(=NCC2CC2)NC1c1ccc(F)cc1 (stereo not given),0,0,0,0,0,-,-,
